From publication PMC2222990 (The Journal of General Physiology, 1999)

Key:
[1] = molecular target: T1, bovine rod photoreceptor CNG channel α subunit (Bos taurus, UniProt Q00194); test: Inside-out patch clamp of rod CNG channels expressed in Xenopus oocytes; assay type: biochemical; details: for effect on cGMP sensitivity (K 1/2 for cGMP): 10 μM genistein, 10 μM lavendustin A, 25 μM erbstatin
T1 sequence (Q00194 1-690): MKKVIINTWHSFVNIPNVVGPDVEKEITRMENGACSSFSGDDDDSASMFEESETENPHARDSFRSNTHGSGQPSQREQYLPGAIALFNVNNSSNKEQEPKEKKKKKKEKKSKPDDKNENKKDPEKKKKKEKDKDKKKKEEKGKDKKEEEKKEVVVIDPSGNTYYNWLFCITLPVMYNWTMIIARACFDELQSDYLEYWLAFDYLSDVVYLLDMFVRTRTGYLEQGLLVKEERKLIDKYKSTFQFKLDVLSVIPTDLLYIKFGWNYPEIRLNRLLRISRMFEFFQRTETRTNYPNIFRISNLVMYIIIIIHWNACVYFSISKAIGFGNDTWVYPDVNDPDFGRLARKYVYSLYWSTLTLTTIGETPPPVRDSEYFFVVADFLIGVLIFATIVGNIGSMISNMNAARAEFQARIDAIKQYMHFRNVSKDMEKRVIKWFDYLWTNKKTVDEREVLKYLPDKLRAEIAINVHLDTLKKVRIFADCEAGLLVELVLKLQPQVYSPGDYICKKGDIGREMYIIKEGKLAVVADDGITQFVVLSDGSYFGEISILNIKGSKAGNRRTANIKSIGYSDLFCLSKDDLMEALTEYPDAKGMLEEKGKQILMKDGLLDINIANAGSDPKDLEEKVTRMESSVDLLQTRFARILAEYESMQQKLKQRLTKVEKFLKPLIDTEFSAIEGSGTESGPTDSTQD
How it was run: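 Inside-out patches from Xenopus oocytes 2–7 d after injection (vitelline membrane removed), 21–24°C, held at −75 mV. Pipette/bath solution: 115 mM NaCl, 5 mM EGTA, 1 mM EDTA, 10 mM HEPES, pH 7.5. Test compound preapplied 1 min to closed channels (±100 μM erbstatin) at 1 or 10 min after excision, or applied at steady state; then 2 mM cGMP. Currents normalized to Imax; Ki, Hill coefficient and cGMP K1/2 (4–5 cGMP levels) fitted to Hill equation; mean ± SEM.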

[2] = molecular target: T2, rat olfactory CNG channels (Rattus norvegicus, UniProt Q00195); assay type: biochemical; details: n = 10 patches
T2 sequence (Q00195 1-664): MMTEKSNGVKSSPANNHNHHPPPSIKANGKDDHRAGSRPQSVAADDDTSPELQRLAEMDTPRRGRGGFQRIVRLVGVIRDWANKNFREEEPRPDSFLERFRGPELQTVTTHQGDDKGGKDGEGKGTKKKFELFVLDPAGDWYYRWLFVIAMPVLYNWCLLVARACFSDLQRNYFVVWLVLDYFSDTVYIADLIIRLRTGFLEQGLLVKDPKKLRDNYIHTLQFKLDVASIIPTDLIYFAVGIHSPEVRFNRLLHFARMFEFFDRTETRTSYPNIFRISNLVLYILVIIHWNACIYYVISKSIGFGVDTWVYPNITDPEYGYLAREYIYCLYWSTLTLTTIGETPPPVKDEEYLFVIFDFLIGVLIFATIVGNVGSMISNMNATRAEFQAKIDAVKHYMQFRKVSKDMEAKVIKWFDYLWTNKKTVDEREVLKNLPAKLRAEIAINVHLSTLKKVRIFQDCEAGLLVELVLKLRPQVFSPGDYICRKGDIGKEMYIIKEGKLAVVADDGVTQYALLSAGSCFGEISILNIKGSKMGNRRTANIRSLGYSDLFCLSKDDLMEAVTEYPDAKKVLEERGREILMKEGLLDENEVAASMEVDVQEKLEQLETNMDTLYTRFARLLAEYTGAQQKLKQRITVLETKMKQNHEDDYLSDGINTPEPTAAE

[3] = system: native CNG channels from salamander rod outer segments; test: Inside-out patches with native CNG channels from rod outer segments; assay type: biochemical, tiger salamanders (Ambystoma tigrinum); details: 100 μM genistein
[4] = system: rod CNG channel; details: ref Fodor et al., 1997a; cited from earlier work
[5] = 100 μM genistein, preexposure 1 min, 2 mM cGMP

In the case of `O=c1c(-c2ccc(O)cc2)coc2cc(O)ccc12` [daidzein], the “effect on rod CNG channels (maximal current)” value ([1]; saturating cGMP) is reported as “no effect” and the “effect on rat olfactory CNG channels” value [2] is reported as “no effect”.
With `O=CN/C=C/c1cc(O)ccc1O` [erbstatin] the “effect on cGMP sensitivity (K 1/2 for cGMP)” value (“effect on cGMP sensitivity” below) ([1]; in the presence of ATP) was “increase in cGMP sensitivity”.
With `O=c1c(-c2ccc(O)cc2)coc2cc(O)cc(O)c12` [genistein] the “time course of inhibition” value [1] was > 30 s, the “residual current, % of maximal CNG current” value ([1]; 100 μM genistein with 100 μM erbstatin present) was 20% and the “residual current (fraction of total current with normal rapid activation)” value [1, 5] was 4.5%. For the same compound, the “steady state current elicited by cGMP” value [1, 5] was 40 % of control, the “residual current, % of maximal CNG current” value ([1]; 100 μM genistein, without erbstatin) was < 5% and the “voltage dependence of inhibition” value ([1]; 100 μM genistein, saturating cGMP) was “voltage-independent”. For the same compound, the “time constant of slow current activation by cGMP” value ([1]; 100 μM genistein, single exponential fit) was 10.6 s, the Ki ([1]; K i for genistein inhibition of CNG current activation by cGMP, in the presence of 1 mM ATP) was 10.6 ± 1.3 µM and the Ki ([1]; apparent affinity of genistein for the rod channel, closed to activated channels) was 5 to 80 µM. For the same compound, the “K i values at 1 versus 10 min after patch excision” value ([1]; closed channels, residual current) was “do not differ”, the “extent of inhibition of steady state (fully activated) CNG current” value ([1]; high genistein concentrations (e.g., 1 mM)) was “incomplete” and the “Hill coefficient for genistein inhibition” value ([1]; in the absence of ATP) was 1.9 ± 0.2. The “effect on cGMP sensitivity” value ([1]; in the absence of ATP) was “no effect”, the “Hill coefficient for genistein inhibition” value ([1]; in the presence of ATP) was 2.0 ± 0.2 and the “effect on cGMP sensitivity” value ([1]; in the presence of ATP) was “increase in cGMP sensitivity”. For the same compound, the inhibition at 100 µM ([1]; read-out: inhibition of closed channels, 100 μM genistein, without erbstatin) was > 95%, the “extent of inhibition of closed channels” value ([1]; saturating genistein (>100 μM)) was “complete inhibition” and the “time constant of inhibition of closed CNG channels” value ([1]; single exponential fit, data not shown) was 8.9 s. For the same compound, the “time required to recover from genistein inhibition” value ([1]; unpublished observations) was > 60 s, the “effect on rat olfactory CNG channels” value [2] was “no effect” and the “effect on cGMP-activated current of native channels” value [3] was “reduced the magnitude of the cGMP-activated current and slowed the activation kinetics”.
In the case of `O=C(O)c1cc(N(Cc2ccccc2O)Cc2cc(O)ccc2O)ccc1O` [lavendustin A], the “effect on cGMP sensitivity” value ([1]; in the presence of ATP) is reported as “increase in cGMP sensitivity”.
For `CCCCNc1ccc(C(=O)OCCN(C)C)cc1` [tetracaine], the time of block [4] is given as < 100 ms.
